Shown are actives, neighbours in structure and some others; about 1.4% of the full set was active somewhere.
PG9 Ab binder = PG9 antibody binding by small molecule; 360,000 tested, 0.43% active; AID 624416; inhibition, % at 6.7 µM; TR-FRET gp120-PG9 antibody binding; in the data active = inhibition above about 8.5%
NR2E3 ag-1 = activates human NR2E3 receptor. Q9Y5X4. CHO-S Gal4-NCOR/VP16-NR2E3 two-hybrid, luciferase. inhibition of corepressor binding, % at 3.98 µM. 360,000 tested, 0.35% active;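 active = inhibition above the mean of all tested compounds plus 3 SD, cut at about 70% in these data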;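 also: 0% = DMSO with NR2E3 transfected cells and 100% = cells lacking NR2E3 construct; higher means lower luciferase signal from less NR2E3 corepressor binding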
Target sequence (Q9Y5X4 whole entry, looked up, the tested form may be a part): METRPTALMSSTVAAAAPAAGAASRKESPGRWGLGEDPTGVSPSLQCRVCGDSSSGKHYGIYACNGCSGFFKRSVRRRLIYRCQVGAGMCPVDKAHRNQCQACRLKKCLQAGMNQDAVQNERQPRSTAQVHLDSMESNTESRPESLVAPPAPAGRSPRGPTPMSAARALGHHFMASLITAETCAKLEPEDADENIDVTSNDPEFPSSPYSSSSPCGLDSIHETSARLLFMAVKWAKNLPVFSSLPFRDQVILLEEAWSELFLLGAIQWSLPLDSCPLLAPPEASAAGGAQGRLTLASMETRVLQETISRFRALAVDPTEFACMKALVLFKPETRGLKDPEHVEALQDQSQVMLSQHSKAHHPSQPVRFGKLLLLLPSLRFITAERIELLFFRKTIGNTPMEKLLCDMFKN
NR1D1 modulator = modulators of human Rev-erb alpha DNA binding; P20393; Rev-erbα–FITC-DNA binding, fluorescence polarization, 90 min; activity, % at 10 µM; 370,000 tested, 0.79% active; AID 1259318;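 active = activity above about 14%, limit read from the data; passing the limit was not always enough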;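 also: 0% = DMSO wells with 35 nM protein and 100% = DMSO wells with 750 nM protein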
NR2E3 ag-2 = NR2E3 (human) agonism | AID 2300 | 320,000 tested, 0.12% active | inhibition of corepressor binding, % at 4.78 µM | GST-NR2E3/biotin-RetCOR TR-FRET, 1536-well;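 active = percent inhibition above the cutoff of mean plus 3 SD of all tested compounds, set per screening campaign, cut at about 20% in these data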;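 also: 0% = DMSO wells and 100% = biotin wells as full block of FRET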
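Assay system: NR2E3–RetCOR corepressor complex. Quantity: 1.35 nM GST-NR2E3. Buffer or medium: pH 7.5 Tris-based buffer. Reagent: biotinylated RetCOR corepressor at 7 nM final. Schedule: 5 h at 4 °C. Detection: TR-FRET, emission read at 617 and 671 nm. Replicates: one well per compound, singlicate testing.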
PG9 bind confirm = confirmation of small molecules binding HIV-1 gp120 antibody PG9. shares compounds with PG9 Ab binder. TR-FRET PG9 antibody binding, biochemical. inhibition, % at 6.7 µM. 1,500 tested, 90% active. AID 651571; in the data active = inhibition above about 9%
PGV04 Ab binding = binds control antibody PGV04 in PG9 binder counter-screen | 1,500 tested, 95% active | TR-FRET PGV04 antibody-gp120 binding, biochemical | AID 651604 | shares compounds with PG9 Ab binder | inhibition, % at 6.7 µM; in the data active = inhibition above about 9.5%
PG9 binder DR = small molecules binding HIV-1 gp120 antibody PG9 | shares compounds with PG9 Ab binder | TR-FRET PG9 antibody-gp120 binding inhibition | IC50, µM | 95 tested, under 10 active; in the data active = IC50 below about 10 µM
PGV04 DR counter = binds control antibody PGV04 in PG9 counter-screen. shares compounds with PG9 Ab binder. 95 tested, 20% active. TR-FRET binding to control antibody PGV04. IC50, µM
PG126 DR counter = PG126 binding, dose response counter-screen; AID 651939; 95 tested, 20% active; shares compounds with PG9 Ab binder; TR-FRET binding to antibody PG126, counterscreen; IC50, µM
NR1D1 mod conf = confirmation of modulators of human Rev-erb alpha DNA binding; shares compounds with NR1D1 modulator; Rev-erb alpha FITC-DNA binding, fluorescence polarization, 90 min; activation, % at 25 µM; 3,000 tested, 61% active; AID 1259319;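 active = activation at or above a set limit, or at least 3 SD above the negative control mean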;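 also: 0% = 35 nM protein with DMSO and 100% = 750 nM protein high control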
RORg DNA counter = counter-screen for Rev-erb alpha modulators: RORgamma DNA binding; IC50, µM; 910 tested, 8% active; shares compounds with NR1D1 modulator; purified RORgamma protein-FITC-DNA binding, fluorescence polarization;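 active = Compounds whose fitted half-maximal concentration for disrupting protein-DNA binding is below 10 micromolar; the record names Rev-erb in its text, so the target is in doubt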
* hit, by the source's call; i = inactive; x = not tested or not shown. Rule as the data show it, unless noted: active = IC50 below about 9 µM; inactive = the rest.

SMILES	PG9 Ab binder	NR2E3 ag-1	NR1D1 modulator	NR2E3 ag-2	PG9 bind confirm	PGV04 Ab binding	NR1D1 mod conf	others
COCCN1CCC(CNCc2cn[nH]c2-c2ccc(C)c(C)c2)C1 (stereo unspecified)	-1.3	-9.7	7.2	2.7	x	x	x
CCc1cc2cc(C)ccc2nc1SCC(=O)Nc1cc(C)on1	14.1*	9.0	16.8*	-17.5	11.3*	31.1*	25.8*
CCC[C@H]1[C@@H](NC(=O)/C=C/c2ccccc2)CC[C@@]23CCCN2C(=O)CCC[C@@H]13	x	x	-2.6	x	x	x	x
CCCCCCc1c[nH]c2ccc(O)c(-c3ccccc3)c12	x	x	8.9	x	x	x	x
COc1ccc(C(=O)NC(=S)Nc2ccc3[nH]c(=O)[nH]c3c2)c(OC)c1	36.5*	-12.2	100.8*	-1.2	53.5*	51.8*	54.6*	PG9 binder DR=i;PGV04 DR counter=6.27*;PG126 DR counter=6.84*;RORg DNA counter=i
O=C(OCc1ccc(CSc2nnc(-c3cccc4ccccc34)o2)cc1)c1ccc(F)cc1	x	x	-2.1	x	x	x	x
Cn1c(SCC(=O)NCc2ccc3c(c2)OCO3)ncc(C(=O)Nc2ccc(F)cc2)c1=O	21.4*	-12.1	39.7*	1.0	16.1*	18.4*	50.9*	RORg DNA counter=>40
CCc1cc(-c2n[nH]c(C)c2-c2nc(C)cs2)c(O)cc1OC	-2.9	-34.2	-0.1	4.0	x	x	x
CN(C)C(=O)CCc1nc(-c2ccc(C(C)(C)C)cc2)no1	-2.2	69.7	1.8	0.6	x	x	x
O=C1C[C@@H](O)[C@H](O)c2cccc(O)c21	x	x	-5.8	x	x	x	x
COc1cc2cc(C#N)c(SCC(=O)Nc3cc(C)on3)nc2cc1OC	46.4*	13.1	113.0*	4.8	48.9*	68.8*	75.1*	RORg DNA counter=>40
CC1CN(C(=O)c2cc(S(=O)(=O)N3CCN(c4ccccc4)CC3)ccc2Cl)CC(C)O1 (stereo unspecified)	0.5	9.9	-7.0	-1.5	x	x	x
CCCNC(=O)c1ccc2c(=O)n3c(-c4ccc(C)cc4)csc3nc2c1	24.2*	12.7	25.9*	8.2	36.6*	67.9*	24.2*
O=C1c2cccc3cccc(c23)C(=O)N1Cc1cccnc1	-0.3	-2.1	5.3	2.8	x	x	x
Cn1c(=O)c(=O)n(C)c2cc(S(=O)(=O)N3CCN(CCO)CC3)ccc21	x	x	-7.3	x	x	x	x
COc1cccc(NC(=O)C2CCCN2C(=O)NCc2ccccc2)c1 (stereo unspecified)	x	x	0.8	x	x	x	x
Cn1ccc(-c2ccccc2)c(C#N)c1=O	-0.5	-3.7	3.1	1.4	x	x	x
O=C(COc1ncnc2ccc(Br)cc12)NCc1ccc2c(c1)OCO2	40.5*	-6.3	57.8*	-0.2	40.0*	59.4*	50.5*	RORg DNA counter=i
CC(=O)c1cc(-c2ccc(-c3cc(C(=O)O)c4ccccc4n3)cc2)c(=O)n2c1CCC2	x	x	-5.5	x	x	x	x
Cc1cc2c(s1)c1cnn(CC(=O)NCCc3ccccc3)c(=O)c1n2C	36.6*	x	307.0*	-124.9	48.7*	49.6*	351.8*
COc1ccc(-n2c(SCC(=O)Nc3cc(C)on3)nc3c([nH]c4ccccc43)c2=O)cc1	56.6*	-1.6	82.9*	5.0	43.5*	49.7*	67.4*	RORg DNA counter=>40
CCN(CC)C(=O)CC[C@H]1CC[C@]2(CCCN(S(=O)(=O)C3CCCCC3)C2)O1	x	x	1.2	x	x	x	x
Cn1c2ccccc2n2c(=O)cc(-c3ccccc3)c(C#N)c12	9.7*	-23.6	44.4*	1.7	15.6*	20.4*	21.4*
CC1(C)C=C2C(N(Cc3ccc4c(c3)OCO4)C(=N)N2C(=O)OCc2ccccc2)n2c(=O)n(-c3ccccc3)c(=O)n21 (stereo unspecified)	x	x	-6.0	x	x	x	x
Cc1ccccc1Cn1ccc(NC(=O)c2cc3nc(-c4ccco4)cc(C(F)(F)F)n3n2)n1	0.3	-20.2	-0.4	-1.3	x	x	x
SMILES	PG9 Ab binder	NR2E3 ag-1	NR1D1 modulator	NR2E3 ag-2	PG9 bind confirm	PGV04 Ab binding	NR1D1 mod conf	others
COc1ccc(-n2nc(C(=O)NCC(=O)Nc3cccc(Cl)c3)c3ccccc3c2=O)cc1OC	39.2*	-17.7	289.0*	0.6	34.8*	66.4*	273.3*	RORg DNA counter=>40
O=C(NCCc1ccccc1)OCc1cn(Cc2ccc(F)c(F)c2)nn1	x	x	4.0	x	x	x	x
N#Cc1nc(-c2ccccc2Cl)oc1N1CCCCC1	-0.7	-53.5	0.4	0.1	x	x	x
COc1ccc(NC(=O)COC(=O)c2ccc3c(c2)OCO3)c(OC)c1	22.2*	-24.6	174.8*	x	33.2*	28.5*	180.2*	PG9 binder DR=>67;PGV04 DR counter=i;PG126 DR counter=i;RORg DNA counter=>40
COCCCNC(=O)C[C@H]1C[C@@]2(C(=O)OC)C(=C[C@H](COCc3ccccc3)O[C@@H]2C)N(Cc2ccco2)C1=O	x	x	9.0	x	x	x	x
Cc1ccc(-n2c(SCC(=O)NCc3ccco3)nc3sc(C)c(C)c3c2=O)cc1	30.3*	6.7	67.2*	15.0	28.8*	42.1*	62.8*
N#Cc1c(-c2cccs2)cc(C2CC2)nc1SCC(N)=O	8.7*	-3.7	52.0*	8.3	18.3*	27.5*	47.5*	RORg DNA counter=>40
CC(=O)c1ccc(Nc2ncnc3ccc(Br)cc23)cc1	10.8*	-10.9	121.5*	x	20.2*	56.0*	119.1*	RORg DNA counter=>40
Fc1ccc(-c2n[nH]c(=S)n2N=Cc2cccc(OCc3ccccc3)c2)cc1	x	x	5.5	x	x	x	x
CCOC(=O)Cn1nnc2c(sc3nc4c(c(-c5ccc(Cl)cc5)c32)CCC4)c1=O	-1.1	-8.9	-2.7	1.6	x	x	x
COC1C(CO)OC(n2c3c(Cl)cccc3c3c4c(c5c6cccc(Cl)c6[nH]c5c32)C(=O)NC4=O)C(O)C1O (stereo unspecified)	72.4*	20.0	111.3*	x	56.2*	67.8*	173.2*	RORg DNA counter=>40
CC(=O)c1ccc(NC(=O)C(C)n2c3ccccc3c3nc(=O)cc(C)n32)cc1 (stereo unspecified)	9.5*	-25.0	20.9*	1.1	14.0*	15.2*	8.7
O=C(CSc1nc2ccccc2o1)NN=C/C=C\c1ccccc1[N+](=O)[O-]	x	x	-1.0	x	x	x	x
COc1ccc(OCCSc2nc3ccccc3c(=O)[nH]2)cc1	58.3*	-2.3	29.2*	-0.2	53.4*	65.5*	21.3*
Cc1ccccc1OCC(=O)Nc1ccc2c(c1)C(=O)c1ccccc1C2=O	25.1*	-54.6	272.8*	3.0	73.0*	91.4*	220.8*	RORg DNA counter=6.87*
